TRPC4 inh: TRPC4 (mouse) channel inhibition; Q9QUQ5; HEK293 TRPC4beta/mu-opioid, DAMGO-evoked Fluo4 calcium flux; hits give low values; B-score at 10 µM; 300,000 tested, 0.39% active;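 active = B-score over 3 SD under the library average, no early fluorescence shift, positive overall ratio signal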
Target sequence (Q9QUQ5 whole entry, looked up): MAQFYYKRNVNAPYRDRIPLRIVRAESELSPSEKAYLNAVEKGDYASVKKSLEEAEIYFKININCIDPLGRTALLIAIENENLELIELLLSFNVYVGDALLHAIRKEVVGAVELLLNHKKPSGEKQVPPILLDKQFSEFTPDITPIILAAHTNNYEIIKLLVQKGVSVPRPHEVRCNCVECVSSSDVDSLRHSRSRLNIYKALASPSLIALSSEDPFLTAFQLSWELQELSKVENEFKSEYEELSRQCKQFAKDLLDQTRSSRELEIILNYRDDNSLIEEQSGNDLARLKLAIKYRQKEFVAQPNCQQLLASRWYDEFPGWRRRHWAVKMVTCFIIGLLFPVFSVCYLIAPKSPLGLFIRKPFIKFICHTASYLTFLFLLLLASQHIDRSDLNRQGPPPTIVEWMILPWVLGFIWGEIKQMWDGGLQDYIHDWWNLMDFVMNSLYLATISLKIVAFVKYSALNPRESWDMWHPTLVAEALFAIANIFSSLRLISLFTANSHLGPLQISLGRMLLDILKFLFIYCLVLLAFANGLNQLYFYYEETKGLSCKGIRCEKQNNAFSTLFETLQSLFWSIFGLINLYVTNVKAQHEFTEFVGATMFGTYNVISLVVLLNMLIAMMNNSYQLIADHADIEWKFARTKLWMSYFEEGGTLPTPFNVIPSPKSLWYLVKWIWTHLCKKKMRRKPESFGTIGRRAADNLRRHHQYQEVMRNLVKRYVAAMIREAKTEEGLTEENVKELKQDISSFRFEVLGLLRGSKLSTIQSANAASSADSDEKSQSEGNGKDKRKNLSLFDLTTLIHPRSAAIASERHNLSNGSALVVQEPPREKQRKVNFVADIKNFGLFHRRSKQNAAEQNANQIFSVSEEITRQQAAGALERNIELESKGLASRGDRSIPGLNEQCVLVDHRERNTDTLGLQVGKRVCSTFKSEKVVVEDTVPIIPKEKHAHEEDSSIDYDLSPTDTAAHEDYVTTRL
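test system = HEK293 cells with stable TRPC4beta plus mu-opioid receptor expression | detection = Fluo4 Ca2+ flux fluorescence | read-out = integrated fluorescence ratio relative to baseline, converted to per-well B score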
TRPC6 inhibitor: blocks the mouse TRPC6 cation channel; 310,000 tested, 1.1% active; B-score at 10 µM; Q61143; HEK293-TRPC6, membrane potential dye, ACh-evoked depolarization; hits give low values;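 active = B-score under library mean minus 3 SD, initial fluorescence not abnormally high, positive integrated signal ratio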;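 also: B-score derived from integrated fluorescence ratio over the kinetic read; more negative B-score means stronger inhibition of depolarization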
TRPC4 agonist: opens the mouse TRPC4 cation channel; Q9QUQ5; HEK293 TRPC4beta/mu-opioid, Fluo4 calcium fluorescence; hits give high values; B-score at 10 µM; 310,000 tested, 0.49% active;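 active = B-score above 5 SD of library B-scores, and initial fluorescence ratio not above library mean plus 5 SD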;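 also: positive B-score marks a calcium rise read as TRPC4 activation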
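Material: TRPC4beta and mu-opioid receptor HEK293 stable cells | Incubation: 45 min room-temperature Fluo4 loading, 110 s read | Detection: Kinetic Fluo4 calcium fluorescence | Measure: Integrated baseline-normalised fluorescence ratio, converted to per-well B score | Benchmarks: Low control buffer alone, high control maximal DAMGO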
TRPC6 activator: activates the mouse TRPC6 cation channel; Q61143; HEK293-TRPC6 membrane potential dye fluorescence; hits give high values; B-score at 10 µM; 310,000 tested, 0.13% active; AID 2550;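 active = B-score of the integrated fluorescence ratio above library mean plus 3 SD, and starting fluorescence ratio within library mean plus 5 SD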;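 also: higher score means more depolarization so channel activation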
TRPC4 potent: allosteric potentiators of mouse TRPC4 channel; Q9QUQ5; HEK293 TRPC4beta/mu-opioid, DAMGO EC20, Fluo-4 Ca2+ flux; hits give high values; B-score at 10 µM; 310,000 tested, 0.42% active; AID 2227;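 active = B-score of calcium response area above 5 SD of library B-scores, with initial fluorescence ratio within 5 SD of library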;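 also: B-score of integrated fluorescence ratio over time as area under calcium response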
The depositor's hits bear a star. Sampled rows, rich in hits. Any-hit rate of the full collection: about 2.3%.

What do the screens show for `O=C(O)C[C@@H](CNC(=O)COc1ccc2ccc(=O)oc2c1)c1ccc(Cl)cc1`?
TRPC4 inh: inactive; TRPC6 inhibitor: inactive; TRPC4 agonist: inactive; TRPC6 activator: inactive; TRPC4 potent: inactive

How did CCOc1cccc2sc(N(CCCN(C)C)C(=O)c3ccc(S(=O)(=O)N4CCc5ccccc5C4)cc3)nc12 do in these assays?
TRPC4 inh: inactive; TRPC6 inhibitor: inactive; TRPC4 agonist: inactive; TRPC6 activator: inactive; TRPC4 potent: inactive

How did CCOC(=O)C1CCCN(C2CCN(Cc3nc(Cc4ccccc4)no3)CC2)C1 (stereo not drawn) do in these assays?
TRPC4 inh: inactive; TRPC6 inhibitor: inactive; TRPC4 agonist: inactive; TRPC6 activator: inactive; TRPC4 potent: 11*

Results for COc1cccc(CN2CCN(C(=O)c3cccc(OC)c3)CC2)c1 ?
TRPC4 inh: inactive; TRPC6 inhibitor: inactive; TRPC4 agonist: inactive; TRPC6 activator: inactive; TRPC4 potent: inactive

How did NS(=O)(=O)c1ccc(NC(=O)COC(=O)C2CC(=O)N(Cc3ccccc3)C2)cc1 (stereo not drawn) do in these assays?
TRPC4 inh: inactive; TRPC6 inhibitor: inactive; TRPC4 agonist: inactive; TRPC6 activator: inactive; TRPC4 potent: inactive

Results for Cc1cccc(C(=O)NC(=S)NNC(=O)c2cccs2)c1 ?
TRPC4 inh: inactive; TRPC6 inhibitor: inactive; TRPC4 agonist: 236*; TRPC6 activator: inactive; TRPC4 potent: inactive

What do the screens show for `CC1CCN(CCCNS(=O)(=O)c2cc(Br)cc3c2N(C(=O)C2CC2)CC3)CC1`?
TRPC4 inh: inactive; TRPC6 inhibitor: inactive; TRPC4 agonist: 105*; TRPC6 activator: inactive; TRPC4 potent: inactive

What do the screens show for `CCOc1ccc(Cl)cc1/C=N/NC(N)=O`?
TRPC4 inh: inactive; TRPC6 inhibitor: inactive; TRPC4 agonist: inactive; TRPC6 activator: inactive; TRPC4 potent: inactive

How did CCN(CC)CCOC(=O)c1cccc(Cl)c1 do in these assays?
TRPC4 inh: inactive; TRPC6 inhibitor: inactive; TRPC4 agonist: inactive; TRPC6 activator: inactive; TRPC4 potent: inactive

What do the screens show for `CC(C)(CO)NC(=O)C(Cc1ccccc1)N1C(=O)c2ccccc2C1=O` (stereo not drawn)?
TRPC4 inh: inactive; TRPC6 inhibitor: inactive; TRPC4 agonist: inactive; TRPC6 activator: inactive; TRPC4 potent: inactive

Results for CCCn1ncc(CN2CCC(Cc3cccc(F)c3)(C(=O)OCC)CC2)c1C ?
TRPC4 inh: inactive; TRPC6 inhibitor: inactive; TRPC4 agonist: inactive; TRPC6 activator: inactive; TRPC4 potent: inactive

What do the screens show for `Cc1ccc(Nc2c(-c3ccc(N(C)C)cc3)nc3ncccn23)cc1`?
TRPC4 inh: inactive; TRPC6 inhibitor: inactive; TRPC4 agonist: inactive; TRPC6 activator: inactive; TRPC4 potent: inactive

How did COc1ccc(CN(CCN(C)C)c2ccccn2)cc1 do in these assays?
TRPC4 inh: inactive; TRPC6 inhibitor: inactive; TRPC4 agonist: inactive; TRPC6 activator: inactive; TRPC4 potent: inactive

What do the screens show for `O=C(Nc1cccc(Cl)c1)N1CCN2C(=O)c3ccccc3C12c1ccccc1` (stereo not drawn)?
TRPC4 inh: -6*; TRPC6 inhibitor: inactive; TRPC4 agonist: inactive; TRPC6 activator: inactive; TRPC4 potent: inactive

What do the screens show for `CN(C)CCOC(=O)C1(c2ccccc2)CCOCC1`?
TRPC4 inh: inactive; TRPC6 inhibitor: inactive; TRPC4 agonist: inactive; TRPC6 activator: inactive; TRPC4 potent: 11*

How did COc1cc(S(=O)(=O)N2CCN(Cc3ccccc3)CC2)ccc1Br do in these assays?
TRPC4 inh: inactive; TRPC6 inhibitor: inactive; TRPC4 agonist: inactive; TRPC6 activator: inactive; TRPC4 potent: 10*

Results for COC(=O)[C@@H](NC(=O)N1CCN(C(=O)C2COc3ccccc3O2)CC1)C(C)C (stereo partly drawn) ?
TRPC4 inh: inactive; TRPC6 inhibitor: inactive; TRPC4 agonist: inactive; TRPC6 activator: inactive; TRPC4 potent: inactive

How did N=c1c(C(=O)NCC2CCCO2)cc2c(=O)n3ccccc3nc2n1Cc1ccc(Cl)cc1 (stereo not drawn) do in these assays?
TRPC4 inh: inactive; TRPC6 inhibitor: inactive; TRPC4 agonist: inactive; TRPC6 activator: inactive; TRPC4 potent: 29*

How did O=C(O)c1ccc2c(c1)C1C=CCC1C(c1cc3c(cc1Br)OCO3)N2 (stereo not drawn) do in these assays?
TRPC4 inh: -7*; TRPC6 inhibitor: inactive; TRPC4 agonist: inactive; TRPC6 activator: inactive; TRPC4 potent: inactive

Results for COCCNC(=O)C(c1ccccc1)N(Cc1cccs1)C(=O)Cn1nnc2ccccc21 (stereo not drawn) ?
TRPC4 inh: inactive; TRPC6 inhibitor: inactive; TRPC4 agonist: inactive; TRPC6 activator: inactive; TRPC4 potent: inactive

How did O=C(O)c1ccc(NC(=S)NC(=O)c2ccc(-c3ccccc3)cc2)cc1 do in these assays?
TRPC4 inh: -6*; TRPC6 inhibitor: inactive; TRPC4 agonist: inactive; TRPC6 activator: inactive; TRPC4 potent: inactive

Results for COc1ccc(NC(=O)C2CCCN(S(=O)(=O)c3ccc4c(c3)CC(C)N4C(C)=O)C2)cc1 (stereo not drawn) ?
TRPC4 inh: inactive; TRPC6 inhibitor: inactive; TRPC4 agonist: inactive; TRPC6 activator: inactive; TRPC4 potent: inactive

Results for CCN(CC)CCSc1nc2ccc(OC)cc2[nH]1 ?
TRPC4 inh: inactive; TRPC6 inhibitor: inactive; TRPC4 agonist: 124*; TRPC6 activator: inactive; TRPC4 potent: inactive

What do the screens show for `CCCCC(c1nnnn1CC1CCCO1)N1CCN(c2nc3ccccc3s2)CC1` (stereo not drawn)?
TRPC4 inh: inactive; TRPC6 inhibitor: inactive; TRPC4 agonist: 88*; TRPC6 activator: inactive; TRPC4 potent: inactive

Results for COc1c(/C=C2\SC(=Nc3ccccc3Cl)NC2=O)cccc1[N+](=O)[O-] ?
TRPC4 inh: inactive; TRPC6 inhibitor: inactive; TRPC4 agonist: inactive; TRPC6 activator: inactive; TRPC4 potent: inactive

Results for Cc1ccc(NC(=O)CN(C)C(=O)Cc2c(Cl)cccc2Cl)cc1 ?
TRPC4 inh: inactive; TRPC6 inhibitor: inactive; TRPC4 agonist: inactive; TRPC6 activator: inactive; TRPC4 potent: inactive

What do the screens show for `COC(=O)c1ccccc1NC(=S)N(Cc1ccc2c(c1)OCO2)Cc1cc2ccc(C)cc2[nH]c1=O`?
TRPC4 inh: inactive; TRPC6 inhibitor: inactive; TRPC4 agonist: inactive; TRPC6 activator: inactive; TRPC4 potent: inactive

How did CC(C)N(CC(N)=O)C(=O)Cc1coc2cc3c(cc12)CCC3 do in these assays?
TRPC4 inh: inactive; TRPC6 inhibitor: inactive; TRPC4 agonist: inactive; TRPC6 activator: inactive; TRPC4 potent: 13*

Results for COc1ccc(/C=N/NC(=O)c2ccc(C)cc2)cc1CN1CCN(c2ccc(F)cc2)CC1 ?
TRPC4 inh: inactive; TRPC6 inhibitor: inactive; TRPC4 agonist: inactive; TRPC6 activator: inactive; TRPC4 potent: inactive

Bioassay records deposited in PubChem BioAssay by Johns Hopkins Ion Channel Center.
